In ChEMBL document CHEMBL1126625, “7-Azetidinylquinolones as antibacterial agents. Synthesis and structure-activity relationships” (J Med Chem, 1993):
Values after ≈ are worked out from the molar mass of the structure shown.

How the values were obtained:
Proteus vulgaris = assay: Minimum inhibitory concentration (MIC) preventing growth of Proteus vulgaris; assay type: functional
Staphylococcus aureus [1] = assay: Minimum inhibitory concentration (MIC) preventing growth of […]; assay type: functional
Klebsiella pneumoniae = assay: Minimum inhibitory concentration (MIC)preventing growth of Klebsiella pneumoniae; assay type: functional
Pseudomonas aeruginosa [2] = assay: Efficacy on systemic infections after oral administration in mice was determined against Pseudomonas aeruginosa HS-116; assay type: functional
In short: (§1)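 Mouse protection test using 4 groups of 10 mice. Mice were infected intraperitoneally with a bacterial suspension slightly above LD100. A single oral dose was given immediately after infection, with four doses, one per group, chosen from in vitro activity. Survival was scored after one week, and ED50 (total mg/kg protecting 50% of mice) was interpolated from group survival rates.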

Staphylococcus aureus [3] = assay: Efficacy on systemic infections after oral administration in mice was determined against […] HS-93; assay type: functional; in short: as §1
Pseudomonas aeruginosa [4] = assay: Minimum inhibitory concentration (MIC)preventing growth of Pseudomonas aeruginosa; assay type: functional
Enterobacter cloacae = assay: Minimum inhibitory concentration (MIC)preventing growth of Enterobacter cloacae; assay type: functional
Mus musculus = assay: Blood level after oral administration in mice (50 mg/kg) was determined by bioassay procedure and represent total activity present in the serum; assay type: ADME, organism-based; details: in vivo
In short: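 Single oral dose of 50 mg/kg to mice. Blood taken from groups of six mice at 0.5, 1, 2 and 4 h after dosing. Serum levels measured by disk agar diffusion bioassay with Bacillus subtilis ATCC 6633 on Seed Agar, plates incubated 18 h at 37 °C, giving total activity in serum. AUC 0-4 h expressed as μg/mL […].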

Morganella morganii = assay: Minimum inhibitory concentration (MIC) preventing growth of Morganella morganii; assay type: functional
[5] = system: Staphylococcus epidermidis; assay: Minimum inhibitory concentration (MIC) preventing growth of Staphylococcus epidermidis; assay type: functional
Bacillus cereus = assay: Minimum inhibitory concentration (MIC) preventing growth of Bacillus cereus; assay type: functional
Enterococcus faecalis = assay: Minimum inhibitory concentration (MIC) preventing growth of Streptococcus faecalis ATCC 10541; assay type: functional
Bacillus subtilis = assay: Minimum inhibitory concentration (MIC) preventing growth of Bacillus subtilis; assay type: functional
Escherichia coli [6] = assay: Minimum inhibitory concentration (MIC)preventing growth of Escherichia coli; assay type: functional
Escherichia coli [7] = assay: Efficacy on systemic infections after oral administration in mice was determined against Escherichia coli HM-42; assay type: functional; in short: as §1
[8] = system: Staphylococcus epidermidis; assay: pIn vitro minimum inhibitory concentration (MIC) that prevented growth of Staphylococcus epidermidis ATCC 155-1 (Se) after incubation at 37 degree C for 18 h; assay type: functional

| SMILES | MIC (Proteus vulgaris) [µg/mL] | MIC (Staphylococcus aureus [1]) [µg/mL] | MIC (Klebsiella pneumoniae) [µg/mL] | ED50 (Pseudomonas aeruginosa [2]) [mg/kg] | ED50 (Staphylococcus aureus [3]) [mg/kg] | MIC (Pseudomonas aeruginosa [4]) [µg/mL] | MIC (Enterobacter cloacae) [µg/mL] | AUC (Mus musculus) [ng·h/mL] | MIC (Morganella morganii) [µg/mL] | MIC [5] [µg/mL] | MIC (Bacillus cereus) [µg/mL] | MIC (Enterococcus faecalis) [µg/mL] | MIC (Bacillus subtilis) [µg/mL] | MIC (Escherichia coli [6]) [µg/mL] | ED50 (Escherichia coli [7]) [mg/kg] | MIC [8] [µg/mL] |
| --- | --- | --- | --- | --- | --- | --- | --- | --- | --- | --- | --- | --- | --- | --- | --- | --- |
| NC1CN(c2c(F)cc3c(=O)c(C(=O)O)cn(C4CC4)c3c2Cl)C1 | 0.015 (≈ 0.0426 µM) | 0.12 (≈ 0.341 µM) | 0.06 (≈ 0.171 µM) | 34 | 7.2 | 0.25 (≈ 0.711 µM) | 0.015 (≈ 0.0426 µM) | 8500 | 0.015 (≈ 0.0426 µM) | 0.12 (≈ 0.341 µM) | 0.12 (≈ 0.341 µM) | 0.12 (≈ 0.341 µM) | 0.06 (≈ 0.171 µM) | 0.015 (≈ 0.0426 µM) | 1.1 | – |
| CC1(N)CN(c2nc3c(cc2F)c(=O)c(C(=O)O)cn3-c2ccc(F)cc2F)C1 | 0.5 (≈ 1.24 µM) | 0.12 (≈ 0.297 µM) | 0.06 (≈ 0.148 µM) | 108 | 6.7 | 1 (≈ 2.47 µM) | 0.12 (≈ 0.297 µM) | 46400 | 0.25 (≈ 0.618 µM) | 0.12 (≈ 0.297 µM) | 0.12 (≈ 0.297 µM) | 0.5 (≈ 1.24 µM) | 0.06 (≈ 0.148 µM) | 0.12 (≈ 0.297 µM) | 3.1 | – |
| CC1(N)CN(c2nc3c(cc2F)c(=O)c(C(=O)O)cn3C2CC2)C1 | 0.12 (≈ 0.361 µM) | 0.25 (≈ 0.752 µM) | 0.03 (≈ 0.0903 µM) | 52 | 10.7 | 0.5 (≈ 1.5 µM) | 0.03 (≈ 0.0903 µM) | 31700 | 0.06 (≈ 0.181 µM) | 0.12 (≈ 0.361 µM) | 0.12 (≈ 0.361 µM) | 0.25 (≈ 0.752 µM) | 0.03 (≈ 0.0903 µM) | 0.03 (≈ 0.0903 µM) | 2.8 | – |
| CC1(N)CN(c2c(F)cc3c(=O)c(C(=O)O)cn(-c4ccc(F)cc4F)c3c2Cl)C1 | 0.12 (≈ 0.274 µM) | 0.06 (≈ 0.137 µM) | 0.03 (≈ 0.0685 µM) | 43 | 1.2 | 0.5 (≈ 1.14 µM) | 0.12 (≈ 0.274 µM) | 23300 | 0.25 (≈ 0.571 µM) | 0.06 (≈ 0.137 µM) | 0.06 (≈ 0.137 µM) | 0.25 (≈ 0.571 µM) | 0.03 (≈ 0.0685 µM) | 0.03 (≈ 0.0685 µM) | 1.5 | – |
| CC1COc2c(N3CC(C)(N)C3)c(F)cc3c(=O)c(C(=O)O)cn1c23 (stereo unspecified) | 1 (≈ 2.88 µM) | 0.5 (≈ 1.44 µM) | 0.015 (≈ 0.0432 µM) | – | – | 2 (≈ 5.76 µM) | 0.12 (≈ 0.345 µM) | – | 0.25 (≈ 0.72 µM) | – | 0.5 (≈ 1.44 µM) | 0.5 (≈ 1.44 µM) | 0.12 (≈ 0.345 µM) | 0.12 (≈ 0.345 µM) | – | 0.25 (≈ 0.72 µM) |
| CC1(N)CN(c2nc3c(cc2F)c(=O)c(C(=O)O)cn3-c2ccc(F)cc2)C1 | 1 (≈ 2.59 µM) | 0.25 (≈ 0.647 µM) | 0.06 (≈ 0.155 µM) | 82.7 | 7.5 | 2 (≈ 5.18 µM) | 0.06 (≈ 0.155 µM) | 33000 | 0.12 (≈ 0.311 µM) | 0.25 (≈ 0.647 µM) | 0.25 (≈ 0.647 µM) | 4 (≈ 10.4 µM) | 0.06 (≈ 0.155 µM) | 0.06 (≈ 0.155 µM) | 1.3 | – |
| CNC1CN(c2c(F)cc3c(=O)c(C(=O)O)cn(C4CC4)c3c2Cl)C1 | 0.015 (≈ 0.041 µM) | 0.06 (≈ 0.164 µM) | 0.12 (≈ 0.328 µM) | 39 | 15.2 | 0.25 (≈ 0.683 µM) | 0.015 (≈ 0.041 µM) | 4000 | 0.015 (≈ 0.041 µM) | 0.06 (≈ 0.164 µM) | 0.12 (≈ 0.328 µM) | 0.25 (≈ 0.683 µM) | 0.015 (≈ 0.041 µM) | 0.015 (≈ 0.041 µM) | 2 | – |
| CNC1(C)CN(c2nc3c(cc2F)c(=O)c(C(=O)O)cn3C2CC2)C1 | 0.25 (≈ 0.722 µM) | 0.25 (≈ 0.722 µM) | 0.03 (≈ 0.0866 µM) | 102 | 9.6 | 1 (≈ 2.89 µM) | 0.06 (≈ 0.173 µM) | 22900 | 0.06 (≈ 0.173 µM) | 0.25 (≈ 0.722 µM) | 0.12 (≈ 0.346 µM) | 1 (≈ 2.89 µM) | 0.03 (≈ 0.0866 µM) | 0.03 (≈ 0.0866 µM) | 3 | – |
| CNC1CN(c2c(F)cc3c(=O)c(C(=O)O)cn(-c4ccc(F)cc4F)c3c2Cl)C1 | 0.12 (≈ 0.274 µM) | 0.015 (≈ 0.0343 µM) | 0.12 (≈ 0.274 µM) | 30 | 1.3 | 0.25 (≈ 0.571 µM) | 0.12 (≈ 0.274 µM) | 15300 | 0.12 (≈ 0.274 µM) | 0.06 (≈ 0.137 µM) | 0.06 (≈ 0.137 µM) | 0.12 (≈ 0.274 µM) | 0.015 (≈ 0.0343 µM) | 0.015 (≈ 0.0343 µM) | 1.3 | – |
| CC1(N)CN(c2c(F)cc3c(=O)c(C(=O)O)cn(C4CC4)c3c2Cl)C1 | 0.12 (≈ 0.328 µM) | 0.06 (≈ 0.164 µM) | 0.03 (≈ 0.082 µM) | 59.8 | 4.1 | 0.25 (≈ 0.683 µM) | 0.03 (≈ 0.082 µM) | 2800 | 0.03 (≈ 0.082 µM) | 0.06 (≈ 0.164 µM) | 0.06 (≈ 0.164 µM) | 0.25 (≈ 0.683 µM) | 0.06 (≈ 0.164 µM) | 0.03 (≈ 0.082 µM) | 2 | – |
